Measurements reported in PubChem BioAssay.
Results filed as inconclusive are left out.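 How the source made its calls, unless noted: active means inhibition over a set limit, the all-compound mean plus 3 SD, in both replicate runs; inconclusive means over that limit in just one replicate run; inactive means at or under that limit in both runs.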

Tests used:
[1] = OD615 S. cerevisiae growth inhibition, permissive medium, pilot counter-assay, permissive growth control for S. cerevisiae lifespan shortening project (AID 705;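 active means growth inhibition above 25% in both replicates, a cutoff set 3 SD above the mean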); conditions: OD615, 24 h, at 10 µM, active compounds read high
In short: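 System: S. cerevisiae with engineered DeaD lifespan system / Measured by: absorbance (optical density) at 615 nm / Read-out: reduction in yeast growth (OD615) / Times: 4 h cell pre-growth, 24 h exposure at 30 °C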

[2] = Restrictive medium S. cerevisiae growth inhibition, OD615, pilot screen of yeast lifespan reduction project, restrictive growth control (AID 706;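 active means growth inhibition above a set limit, 3 SD over mean compound inhibition, in both replicates, cut at about 43% in these data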;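 further: modified DeaD lifespan yeast strain shifted to restrictive glucose medium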); conditions: OD615, 48 h, at 10 µM, active compounds read high
In short: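 System: Engineered S. cerevisiae DeaD strain | Buffer or medium: Glucose-based CSMM-D restrictive medium | Schedule: 4 h pre-incubation, 48 h exposure at 30 °C | Technique: Optical density at 615 nm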

[3] = viability gain of MRP-1-high H69AR cells under doxorubicin, pilot screen, MRP-1 activator project, CellTiter-Glo, duplicate (AID 807;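 active means viability increase at or above a cutoff of the median across tested compounds plus 3 SD, cut at about 8.5% in these data, passing the limit was not always enough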;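 further: compound pretreatment 18-22 h then 72 h combined with doxorubicin; 0% = doxorubicin alone and 100% = vehicle without doxorubicin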); conditions: H69AR viability with doxorubicin, CellTiter-Glo luminescence; at 10 µM; active compounds read high
[4] = growth suppression of beta-catenin knockout HCT116, pilot screen, human colon tumor cells (AID 823;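 active means cell viability at or below a set limit in both duplicate runs, the limit being the all-compound median minus 4 SD, cut at about 23% in these data, passing the limit was not always enough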;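 further: 0% = wells killed by 20 µM Hyamine and 100% = untreated DMSO cell wells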); conditions: CellTiter-Glo, 60 h, at 10 µM, active compounds read low
[5] = growth suppression of PTEN-deleted HCT116, pilot screen, cell-based, HCT116 clonal line, CellTiter-Glo (AID 824;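 active means viability at or below 27.92% in each of two runs, the all-compound median minus 4 SD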;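 further: 0% = 20 µM Hyamine control and 100% = vehicle cell control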); conditions: 60 h, at 10 µM, active compounds read low
[6] = inhibitors of the yeast RAM network, pilot screen, dse1pr::URA3 reporter, 5-FOA selection (AID 869);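 further: 0% = DMSO wells with no growth and 100% = 10 µM 1-NA-PP1 with full growth; RAM network block rescues cells from 5-FOA so hits raise OD615 growth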; conditions: S. cerevisiae dse1pr::URA3 5-FOA growth, OD615, 2 d; at 10 µM; active compounds read high; strain carries analog-sensitive mutant Cbk1 kinase
[7] = RAM signaling pathway blockade in yeast – S. cerevisiae, Pdr1DBD-CYC8 efflux-inhibited sensitized strain, primary screen (AID 1298;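 active means RAM network inhibition above 8.4% in each of two replicates, 3 SD over the compound average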;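 further: 0% = DMSO untreated cells without growth and 100% = 10 µM 1-NA-PP1 full growth; higher means more yeast growth rescued from 5-FOA killing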); conditions: S. cerevisiae cbk1-as DSE1-URA3 strain, 5-FOA growth OD615, 2 d; at 50 µM; active compounds read high

Cn1c(C(=O)NCCCN2CCCC2=O)cc2c(=O)n(C)c3ccccc3c21
inactive: growth inhibition [1] -6.28% | growth inhibition [2] -1.63% | viability increase [3] -4.16% | viability [4] 108% | viability [5] 94.4% | inhibition [6] 1.69% | RAM network inhibition [7] 0.06%

COc1ccc(C(=O)Nc2ccc(S(=O)(=O)N3CCCCC3C)cc2)c(OC)c1OC (stereo not drawn)
inactive: growth inhibition [1] -3.56% | growth inhibition [2] -3.8% | viability increase [3] -0.18% | viability [4] 91.2% | viability [5] 96.1% | inhibition [6] 0.03% | RAM network inhibition [7] 1.24%

CCOC(=O)N1CCC(NC(=O)Cn2nc(Cc3ccncc3)c3ccccc3c2=O)CC1
inactive: growth inhibition [1] -6.68% | growth inhibition [2] 3.71% | viability increase [3] -0.79% | viability [4] 94% | viability [5] 95.7% | inhibition [6] -0.58% | RAM network inhibition [7] 0.52%

C=CCOc1cccc(C2c3c(oc4ccc(F)cc4c3=O)C(=O)N2CCCN2CCOCC2)c1 (stereo not drawn)
inactive: growth inhibition [1] -4.2% | growth inhibition [2] 2.91% | viability increase [3] -5.54% | viability [4] 93% | viability [5] 93.5% | inhibition [6] -0.045% | RAM network inhibition [7] 1.42%

O=C(NCc1ccccc1)c1ccc2c(c1)OCCO2
inactive: growth inhibition [1] 3.26% | growth inhibition [2] 5.53% | viability increase [3] -1.83% | viability [4] 101% | viability [5] 101% | inhibition [6] 1.48% | RAM network inhibition [7] 0.51%

COc1ccc(C(=O)Nc2ccc(Cl)cc2C(=O)NCc2ccco2)cc1OC
inactive: growth inhibition [1] -0.55% | growth inhibition [2] -8.55% | viability increase [3] -4.93% | viability [4] 73.4% | viability [5] 68.9% | inhibition [6] 0.625% | RAM network inhibition [7] 7.76%

CCOC(=O)C1CCCN(C(=O)c2cc3c(=O)n(C)c4ccccc4c3n2C)C1 (stereo not drawn)
inactive: growth inhibition [1] -1.98% | growth inhibition [2] 0.3% | viability increase [3] -3.5% | viability [4] 94.2% | viability [5] 92.7% | inhibition [6] 0.67% | RAM network inhibition [7] -0.46%

COc1ccc(N2CCN(C(=O)c3ccc4c(c3)OCO4)CC2)cc1
inactive: growth inhibition [1] -2.83% | growth inhibition [2] 14.7% | viability increase [3] -0.77% | viability [4] 97.8% | viability [5] 100% | inhibition [6] 2.04% | RAM network inhibition [7] 0.86%

COCCN1C(=O)c2ccccc2C(C(=O)N2CCN(c3ccccn3)CC2)C1c1ccc(F)cc1 (stereo not drawn)
inactive: growth inhibition [1] 1.72% | growth inhibition [2] -22.7% | viability increase [3] -4.12% | viability [4] 92.2% | viability [5] 90.4% | inhibition [6] 0.335% | RAM network inhibition [7] 8.63%

Cn1c(=O)[nH]c(=O)c2c1nc(N1CCC(Cc3ccccc3)CC1)n2Cc1ccccc1
inactive: growth inhibition [1] -19.2% | growth inhibition [2] -10.1% | viability increase [3] -6.11% | viability [4] 82.8% | viability [5] 69.5% | inhibition [6] 2.9% | RAM network inhibition [7] 3.08%

O=c1oc2c3c4c(cc2c2c1CCC2)OCCN4CCC3
inactive: growth inhibition [1] -8.18% | growth inhibition [2] -0.795% | viability increase [3] -7.31% | viability [4] 58.3% | viability [5] 67.3% | inhibition [6] 0.055% | RAM network inhibition [7] 5.48%

O=C(NCCCc1ccccc1)C1CCN(c2nnc(-n3cccc3)s2)CC1
inactive: growth inhibition [1] -1.03% | growth inhibition [2] 0.98% | viability increase [3] 3.79% | viability [4] 93.3% | viability [5] 97% | inhibition [6] 0.175% | RAM network inhibition [7] 5.38%

COc1ccc(OC)c(NC(=O)c2nnn(CCc3ccccc3)c2N)c1
inactive: growth inhibition [1] -5.97% | growth inhibition [2] -3.14% | viability increase [3] -4.62% | viability [4] 88% | viability [5] 89.7% | inhibition [6] 1.85% | RAM network inhibition [7] 13.1%

COc1cccc(-c2nc(CS(=O)(=O)CC(=O)NCc3ccccc3OC)c(C)o2)c1
inactive: growth inhibition [1] 5.72% | growth inhibition [2] 2.59% | viability increase [3] -1.62% | viability [4] 95.9% | viability [5] 89.1% | inhibition [6] 1.55% | RAM network inhibition [7] 3.2%

O=C(CN1C(=O)CSc2ncccc21)N1CCOCC1
inactive: growth inhibition [1] 7% | growth inhibition [2] -0.87% | viability increase [3] -0.22% | viability [4] 97.9% | viability [5] 101% | inhibition [6] -0.115% | RAM network inhibition [7] 7.38%

O=C(NCCCN1CCCC1=O)c1ccccc1NS(=O)(=O)c1ccc(F)cc1
inactive: growth inhibition [1] -7.5% | growth inhibition [2] -22% | viability increase [3] -2.44% | viability [4] 88.9% | viability [5] 94.1% | inhibition [6] 1.57% | RAM network inhibition [7] 5.37%

Cc1c(NC(=O)OCCSc2nc(N(C)C)nc(N(C)C)n2)sc(=S)n1C
inactive: growth inhibition [1] 2.93% | growth inhibition [2] 3.13% | viability increase [3] -0.48% | viability [4] 83% | viability [5] 76% | inhibition [6] 2.92% | RAM network inhibition [7] 1.79%

CC(=O)c1ccc(OCC(O)Cn2nnc3ccccc32)cc1 (stereo not drawn)
inactive: growth inhibition [1] -15.7% | growth inhibition [2] -1.76% | viability increase [3] 0.2% | viability [4] 87.6% | viability [5] 97.9% | inhibition [6] 0.455% | RAM network inhibition [7] 7.79%

CCn1c(C(C)NC(=O)Cc2ccccc2)nc2ccccc21 (stereo not drawn)
inactive: growth inhibition [1] -12.2% | growth inhibition [2] -17.6% | viability increase [3] -1.21% | viability [4] 99.6% | viability [5] 96% | inhibition [6] 1.83% | RAM network inhibition [7] 4.91%

CCc1ccc(C2CC(=O)NC(SCC(=O)OC(C)C)=C2C#N)cc1 (stereo not drawn)
inactive: growth inhibition [1] -13.8% | growth inhibition [2] -4.45% | viability increase [3] 0.08% | viability [4] 78.9% | viability [5] 79.5% | inhibition [6] 1.15% | RAM network inhibition [7] 2.6%

CC(C)c1cc(C(=O)Nc2ccc3c(c2)OCO3)no1
inactive: growth inhibition [1] -13.7% | growth inhibition [2] 4.26% | viability increase [3] -4.63% | viability [4] 94.2% | viability [5] 92.8% | inhibition [6] 1.88% | RAM network inhibition [7] 3.88%

O=C(Nc1cccc(OC(F)(F)F)c1)c1ccc(Br)o1
inactive: growth inhibition [1] -1.13% | growth inhibition [2] 9.08% | viability increase [3] 1.31% | viability [4] 81.6% | viability [5] 75.1% | inhibition [6] 2.96% | RAM network inhibition [7] 0.92%

COCCNC(=O)CN1CCOc2ccccc21
inactive: growth inhibition [1] -22.5% | growth inhibition [2] 14.5% | viability increase [3] -4.65% | viability [4] 94.6% | viability [5] 102% | inhibition [6] 0.98% | RAM network inhibition [7] 3.11%

CCCNC(=O)C1CC(=O)N(c2ccc(OCC(=O)Nc3cccc(C)c3C)cc2)C1 (stereo not drawn)
inactive: growth inhibition [1] -13.4% | growth inhibition [2] -14.8% | viability increase [3] -1.99% | viability [4] 106% | viability [5] 97.7% | inhibition [6] 2.35% | RAM network inhibition [7] 1.01%
